The source made the active and inactive calls.
Experiments:
Malme-3M = test: Cytotoxicity against human MALME-3M cells by sulforhodamine B assay; assay type: functional
Procedure, shortened: (§1)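 NCI Developmental Therapeutics Program 60-cell-line human tumor panel screen, run at NCI. A single-concentration pre-screen was followed by a five-concentration dose-response in 10-fold steps. GI50 is the concentration that reduces growth of treated cells to half that of untreated control cells. TGI is the concentration that completely halts growth.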

M14 = test: Cytotoxicity against human M14 cells by sulforhodamine B assay; assay type: functional; details: for TGI: read-out: pTGI (converted); procedure, shortened: as §1
SK-MEL-28 = test: Cytotoxicity against human SK-MEL-28 cells by sulforhodamine B assay; assay type: functional; procedure, shortened: as §1
LOX IMVI = test: Cytotoxicity against human LOXIMVI cells assessed as cell growth at 8 nM by sulforhodamine B assay relative to control; assay type: functional; details: read-out: Activity
SW-620 = test: Cytotoxicity against human SW620 cells assessed as cell growth at 8 nM by sulforhodamine B assay relative to control; assay type: functional; details: read-out: Activity
NCI-H226 = test: Cytotoxicity against human NCI-H226 cells assessed as cell growth at 8 nM by sulforhodamine B assay relative to control; assay type: functional; details: read-out: Activity
A549 [1] = test: Cytotoxicity against human A549 cells assessed as cell growth at 8 nM by sulforhodamine B assay relative to control; assay type: functional; details: read-out: Activity
Procedure, shortened: (§2)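 Run at NCI in the DTP 60-cell-line human tumor panel by standard procedure. Compounds were first screened at a single concentration, then tested at five tenfold-spaced concentrations. GI50 is the concentration reducing treated-cell growth to half that of untreated controls; TGI is the concentration completely halting growth.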

UACC-62 = test: Cytotoxicity against human UACC62 cells assessed as cell growth at 8 nM by sulforhodamine B assay relative to control; assay type: functional; details: read-out: Activity
SN12C = test: Cytotoxicity against human SN12C cells assessed as cell growth at 8 nM by sulforhodamine B assay relative to control; assay type: functional; details: read-out: Activity
PC-3 = test: Cytotoxicity against human PC3 cells assessed as cell growth at 8 nM by sulforhodamine B assay relative to control; assay type: functional; details: read-out: Activity
BT-549 = test: Cytotoxicity against human BT549 cells assessed as cell growth at 8 nM by sulforhodamine B assay relative to control; assay type: functional; details: read-out: Activity; procedure, shortened: as §2
RPMI-8226 [2] = test: Cytotoxicity against human RPMI8226 cells assessed as cell growth at 80 nM by sulforhodamine B assay relative to control; assay type: functional; details: read-out: Activity
A549 [3] = test: Cytotoxicity against human A549 cells assessed as cell growth at 80 nM by sulforhodamine B assay relative to control; assay type: functional; details: read-out: Activity; procedure, shortened: as §2
NCI-H460 = test: Cytotoxicity against human NCI-H460 cells assessed as cell growth at 80 nM by sulforhodamine B assay relative to control; assay type: functional; details: read-out: Activity
SK-MEL-5 = test: Cytotoxicity against human SK-MEL-5 cells assessed as cell growth at 80 nM by sulforhodamine B assay relative to control; assay type: functional; details: read-out: Activity
OVCAR-4 = test: Cytotoxicity against human OVCAR4 cells assessed as cell growth at 80 nM by sulforhodamine B assay relative to control; assay type: functional; details: read-out: Activity
ACHN = test: Cytotoxicity against human ACHN cells assessed as cell growth at 80 nM by sulforhodamine B assay relative to control; assay type: functional; details: read-out: Activity; procedure, shortened: as §2
HOP-92 [4] = test: Cytotoxicity against human HOP92 cells assessed as cell growth at 800 nM by sulforhodamine B assay relative to control; assay type: functional; details: read-out: Activity
HT-29 [5] = test: Cytotoxicity against human HT-29 cells assessed as cell growth at 800 nM by sulforhodamine B assay relative to control; assay type: functional; details: read-out: Activity
786-0 = test: Cytotoxicity against human 786-0 cells assessed as cell growth at 800 nM by sulforhodamine B assay relative to control; assay type: functional; details: read-out: Activity; procedure, shortened: as §2
A498 = test: Cytotoxicity against human A498 cells assessed as cell growth at 800 nM by sulforhodamine B assay relative to control; assay type: functional; details: read-out: Activity; procedure, shortened: as §2
RXF 393 [6] = test: Cytotoxicity against human RXF393 cells assessed as cell growth at 800 nM by sulforhodamine B assay relative to control; assay type: functional; details: read-out: Activity
HOP-92 [7] = test: Cytotoxicity against human HOP92 cells assessed as cell growth at 8 uM by sulforhodamine B assay relative to control; assay type: functional; details: read-out: Activity
SNB-75 = test: Cytotoxicity against human SNB75 cells assessed as cell growth at 8 uM by sulforhodamine B assay relative to control; assay type: functional; details: read-out: Activity
UACC-257 = test: Cytotoxicity against human UACC257 cells assessed as cell growth at 8 uM by sulforhodamine B assay relative to control; assay type: functional; details: read-out: Activity
RXF 393 [8] = test: Cytotoxicity against human RXF393 cells assessed as cell growth at 8 uM by sulforhodamine B assay relative to control; assay type: functional; details: read-out: Activity
UO-31 = test: Cytotoxicity against human UO31 cells assessed as cell growth at 8 uM by sulforhodamine B assay relative to control; assay type: functional; details: read-out: Activity
RPMI-8226 [9] = test: Cytotoxicity against human RPMI8226 cells assessed as cell growth at 80 uM by sulforhodamine B assay relative to control; assay type: functional; details: read-out: Activity
HCT-116 [10] = test: Cytotoxicity against human HCT116 cells assessed as cell growth at 80 uM by sulforhodamine B assay relative to control; assay type: functional; details: read-out: Activity
HT-29 [11] = test: Cytotoxicity against human HT-29 cells assessed as cell growth at 80 uM by sulforhodamine B assay relative to control; assay type: functional; details: read-out: Activity
SK-OV-3 = test: Cytotoxicity against human SKOV3 cells assessed as cell growth at 80 uM by sulforhodamine B assay relative to control; assay type: functional; details: read-out: Activity
OVCAR-3 = test: Antitumor activity against human OVCAR3 cells xenografted in mouse assessed as tumor cell killing at 4.7 mg/kg, ip qd for 4 days by MTT assay; assay type: functional, organism-based; design: dose 4.7 mg/kg
Procedure, shortened: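 Hollow-fiber assay in mice. Tumor lines were grown in RPMI-1640 with 10% FBS and 2 mM glutamine. Cells at 2 × 10^6 cells/ml were loaded into 1 mm PVDF fibers (500,000 Da cutoff), heat-sealed at 2 cm and held 24–48 h at 37 °C, 5% CO2 before implantation. Compound was given IP. Fibers were collected the day after the fourth treatment for MTT (OD 540 nm, group means). A ≥50% cut in percent net growth versus vehicle counted as positive.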

HL-60(TB) = test: Cytotoxicity against human HL-60(TB) cells by sulforhodamine B assay; assay type: functional; details: for TGI: read-out: pTGI (converted)
Procedure, shortened: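 NCI Developmental Therapeutics Program 60-cell-line human tumor panel, standard procedure. Single-concentration prescreen first; active compounds then tested at five concentrations. GI50 is the concentration reducing growth of treated cells to half that of untreated controls.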

EKVX = test: Cytotoxicity against human EKVX cells by sulforhodamine B assay; assay type: functional; details: for TGI: read-out: pTGI (converted)
Procedure, shortened: (§3)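 Run by the NCI Developmental Therapeutics Program on its 60-line human tumour cell panel using the standard procedure. Compounds went through a single-concentration prescreen first, and those active by NCI criteria went on to a five-concentration growth-inhibition test. GI50 is the concentration that cuts growth of treated cells to half that of untreated control cells.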

HCT-116 [12] = test: Cytotoxicity against human HCT116 cells by sulforhodamine B assay; assay type: functional; details: for TGI: read-out: pTGI (converted); procedure, shortened: as §3
KM12 = test: Cytotoxicity against human KM12 cells by sulforhodamine B assay; assay type: functional; procedure, shortened: as §1
[13] = read-out: pLC50 (the source's name) (converted)

## C/C=C1\NC(=O)[C@H](Cc2ccccc2)NC(=O)[C@@H](C(C)C)NC(=O)[C@@H]([C@@H](C)CC)NC(=O)[C@H](NC(=O)[C@H](NC(=O)[C@H](CCCNCc2ccc(N3CCOCC3)cc2)NC(=O)[C@H]2CCCN2C(=O)[C@H](NC(=O)[C@@H](NC(=O)[C@@H](NC(=O)[C@H](NC(=O)CCCC(C)C)C(C)C)[C@@H](C)O)C(C)C)C(C)C)[C@@H](C)CC)[C@@H](C)OC(=O)[C@H](C(C)C)NC1=O
Malme-3M
  GI50: 1.7 µM
Malme-3M; read-out: pTGI (converted)
  TGI: 3.16 µM
M14
  GI50: 1.41 µM
  LC50: 4.68 µM
  TGI: 2.57 µM
SK-MEL-28
  GI50: 1.38 µM
SK-MEL-28; read-out: pTGI (converted)
  TGI: 2.57 µM
LOX IMVI
  growth at 0.008 µM: 95%
SW-620
  growth at 0.008 µM: 104%
NCI-H226
  growth at 0.008 µM: 94%
A549 [1]
  growth at 0.008 µM: 99%
UACC-62
  growth at 0.008 µM: 102%
SN12C
  growth at 0.008 µM: 86%
PC-3
  growth at 0.008 µM: 90%
BT-549
  growth at 0.008 µM: 106%
RPMI-8226 [2]
  growth at 0.08 µM: 113%
A549 [3]
  growth at 0.08 µM: 102%
NCI-H460
  growth at 0.08 µM: 103%
SK-MEL-5
  growth at 0.08 µM: 101%
OVCAR-4
  growth at 0.08 µM: 102%
ACHN
  growth at 0.08 µM: 102%
HOP-92 [4]
  growth at 0.8 µM: 79%
HT-29 [5]
  growth at 0.8 µM: 3%
786-0
  growth at 0.8 µM: 101%
A498
  growth at 0.8 µM: 100%
RXF 393 [6]
  growth at 0.8 µM: 97%
HOP-92 [7]
  growth at 8 µM: -2%
SNB-75
  growth at 8 µM: -80%
UACC-257
  growth at 8 µM: -76%
RXF 393 [8]
  growth at 8 µM: -47%
UO-31
  growth at 8 µM: -76%
RPMI-8226 [9]
  growth at 80 µM: -29%
HCT-116 [10]
  growth at 80 µM: -58%
HT-29 [11]
  growth at 80 µM: 8%
SK-OV-3
  growth at 80 µM: -23%
OVCAR-3
  Activity: inactive
HL-60(TB)
  GI50: 1.86 µM
  TGI: 5.25 µM
HL-60(TB); [13]
  CC50: > 75.9 µM
EKVX
  GI50: 0.776 µM
  TGI: 1.91 µM
HCT-116 [12]
  GI50: 1.55 µM
  LC50: 6.03 µM
  TGI: 3.09 µM
KM12
  LC50: > 75.9 µM
KM12; read-out: GI50
  GI50: 0.201 µM
KM12; read-out: pGI50 (converted)
  GI50: 0.2 µM

## C/C=C1\NC(=O)[C@H](Cc2ccccc2)NC(=O)[C@@H](C(C)C)NC(=O)[C@@H]([C@@H](C)CC)NC(=O)[C@H](NC(=O)[C@H](NC(=O)[C@H](CCCNCc2ccc(F)c(C)c2)NC(=O)[C@H]2CCCN2C(=O)[C@H](NC(=O)[C@@H](NC(=O)[C@@H](NC(=O)[C@H](NC(=O)CCCC(C)C)C(C)C)[C@@H](C)O)C(C)C)C(C)C)[C@@H](C)CC)[C@@H](C)OC(=O)[C@H](C(C)C)NC1=O
Malme-3M
  GI50: 1.48 µM
M14
  GI50: 1.35 µM
  TGI: 2.4 µM
SK-MEL-28
  GI50: 1.1 µM
LOX IMVI
  growth at 0.008 µM: 96%
SW-620
  growth at 0.008 µM: 99%
NCI-H226
  growth at 0.008 µM: 101%
A549 [1]
  growth at 0.008 µM: 100%
UACC-62
  growth at 0.008 µM: 103%
SN12C
  growth at 0.008 µM: 89%
PC-3
  growth at 0.008 µM: 109%
BT-549
  growth at 0.008 µM: 106%
RPMI-8226 [2]
  growth at 0.08 µM: 129%
A549 [3]
  growth at 0.08 µM: 98%
NCI-H460
  growth at 0.08 µM: 104%
SK-MEL-5
  growth at 0.08 µM: 99%
OVCAR-4
  growth at 0.08 µM: 104%
ACHN
  growth at 0.08 µM: 100%
HOP-92 [4]
  growth at 0.8 µM: 92%
HT-29 [5]
  growth at 0.8 µM: -52%
786-0
  growth at 0.8 µM: 96%
A498
  growth at 0.8 µM: 96%
RXF 393 [6]
  growth at 0.8 µM: 88%
HOP-92 [7]
  growth at 8 µM: -62%
SNB-75
  growth at 8 µM: -73%
UACC-257
  growth at 8 µM: -78%
RXF 393 [8]
  growth at 8 µM: -61%
UO-31
  growth at 8 µM: -78%
RPMI-8226 [9]
  growth at 80 µM: -21%
HCT-116 [10]
  growth at 80 µM: -94%
HT-29 [11]
  growth at 80 µM: 21%
SK-OV-3
  growth at 80 µM: -75%
OVCAR-3
  Activity: inactive
HL-60(TB)
  GI50: 1.58 µM
  TGI: 3.09 µM
EKVX
  GI50: 0.759 µM
  TGI: 1.82 µM
EKVX; [13]
  CC50: 4.37 µM
HCT-116 [12]
  GI50: 1.38 µM
  LC50: 4.27 µM
  TGI: 2.45 µM
KM12; read-out: GI50
  GI50: 0.155 µM
KM12; read-out: TGI
  TGI: 0.328 µM
KM12; read-out: pGI50 (converted)
  GI50: 0.155 µM
KM12; read-out: pTGI (converted)
  TGI: 0.331 µM

From ChEMBL document CHEMBL1921722, “In vitro and in vivo evaluation of select kahalalide F analogs with antitumor and antifungal activities” (Bioorg Med Chem, 2011)
